Test system: not listed separately
Experiment: Drug distribution in wild type BL/6J mouse eyes measured at 380 nM, IP administered single dose per eye after 3 hrs by LC-MS/MS electrospray ionization fragmentation spectra method
Type: ADME, tissue-based
Conditions: in vivo, 0.38 µM; call rule not given here
How it was run: (§1)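 Eight-week-old BL/6J mice got one i.p. dose of 380 nmol in 50 μL DMSO and were sacrificed at 3 h, 1 day or 7 days. Both eyes were homogenized in acetonitrile, and the extract was dried and reconstituted in 50% methanol/water. Analysis was by C18 LC-MS/MS with ESI and a formic acid/acetonitrile gradient.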
`NCCC(O)c1cccc(OCC2CCC(F)(F)CC2)c1` (centres undefined) gave a Drug uptake of 176 pmol.
With `CCCC(CCC)COc1cc([C@H](O)CCN)ccc1F` the Drug uptake was “Not Active”.
For `NCCC(O)c1ccc(F)c(OCC2CCCCC2)c1` (centres undefined), the Drug uptake was “Not Active”.

Test system: not listed separately
Experiment: Drug distribution in wild type BL/6J mouse eyes measured at 380 nM, IP administered single dose per eye after 7 days by LC-MS/MS electrospray ionization fragmentation spectra method
Type: ADME, tissue-based
Conditions: in vivo, 168 h, 0.38 µM, time 7 day
How it was run: as §1, with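 “gradient. The transition monitored was water loss (−18 Da), or −47 Da for one analog.” for “gradient.”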
For `NCCC(O)c1cccc(OCC2CCC(F)(F)CC2)c1` (centres undefined), the Drug uptake was 21 pmol.

Target: Retinoid isomerohydrolase (Bos taurus, UniProt Q28175)
Sequence (Q28175 whole entry): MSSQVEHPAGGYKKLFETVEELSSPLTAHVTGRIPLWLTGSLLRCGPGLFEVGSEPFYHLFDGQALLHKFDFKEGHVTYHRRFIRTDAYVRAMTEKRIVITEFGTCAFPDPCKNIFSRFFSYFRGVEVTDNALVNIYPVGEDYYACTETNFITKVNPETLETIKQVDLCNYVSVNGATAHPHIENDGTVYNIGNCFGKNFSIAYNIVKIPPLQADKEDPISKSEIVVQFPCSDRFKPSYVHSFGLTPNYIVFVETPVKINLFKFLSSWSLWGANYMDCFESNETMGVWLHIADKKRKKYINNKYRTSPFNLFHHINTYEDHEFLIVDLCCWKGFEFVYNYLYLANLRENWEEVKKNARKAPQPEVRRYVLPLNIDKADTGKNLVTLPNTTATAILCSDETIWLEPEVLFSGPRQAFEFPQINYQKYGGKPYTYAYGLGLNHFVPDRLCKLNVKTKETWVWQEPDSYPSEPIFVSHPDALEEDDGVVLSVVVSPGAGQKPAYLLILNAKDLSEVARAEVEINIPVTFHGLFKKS
Experiment: Inhibition of RPE65 in bovine retinal pigment epithelium microsomes assessed as decrease of 11-cis-retinol using trans-retinol measured after 1 hr by normal phase HPLC analysis
Parameters: species or system Retina, Microsome
Conditions: not given
With `CCCC(CCC)COc1cccc(C(O)CCN)c1F` (racemic) the IC50 was 287 nM.
`CCCC(CCC)COc1cc(F)cc(C(O)CCN)c1` (racemic; 25) gave an IC50 of 295 nM.
In the case of `CCCC(CCC)COc1cc(F)cc(C(O)CCN)c1` (racemic; 26), the IC50 is reported as 184 nM.
For `CCCC(CCC)COc1ccc(F)c(C(O)CCN)c1` (racemic; 27), the IC50 was 157 nM.
Compound `CCCC(CCC)COc1ccc(F)c(C(O)CCN)c1` (racemic; 28) has an IC50 of 132 nM.

— ChEMBL document CHEMBL5032497, “Rational Alteration of Pharmacokinetics of Chiral Fluorinated and Deuterated Derivatives of Emixustat for Retinal Therapy” (J Med Chem, 2021)
